From PubChem BioAssay
AI-2 QS modul: Vibrio harveyi AI-2 quorum sensing modulation | Vibrio harveyi JMH597 AI-2 luminescence/OD600 ratio, 9 h; active compounds read low; strain lacks LuxN and CqsS sensors; 0 = neutral-control median | 300,000 tested, 0.4% active | activity change, % at 7.5 µM; in the data active = activity change below about -75%, passing the limit was not always enough;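 note: luminescence divided by OD600 gain over 9 h not by final OD600 alone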
HDAC3 inh: inhibitors of human histone deacetylase 3 | recombinant HDAC3, fluorogenic peptide/trypsin coupled, fluorescence | O15379 | 320,000 tested, 0.15% active | AID 2718 | inhibition, % at 8.3 µM; in the data active = inhibition above about 26%, passing the limit was not always enough
Target sequence (O15379 whole entry, looked up): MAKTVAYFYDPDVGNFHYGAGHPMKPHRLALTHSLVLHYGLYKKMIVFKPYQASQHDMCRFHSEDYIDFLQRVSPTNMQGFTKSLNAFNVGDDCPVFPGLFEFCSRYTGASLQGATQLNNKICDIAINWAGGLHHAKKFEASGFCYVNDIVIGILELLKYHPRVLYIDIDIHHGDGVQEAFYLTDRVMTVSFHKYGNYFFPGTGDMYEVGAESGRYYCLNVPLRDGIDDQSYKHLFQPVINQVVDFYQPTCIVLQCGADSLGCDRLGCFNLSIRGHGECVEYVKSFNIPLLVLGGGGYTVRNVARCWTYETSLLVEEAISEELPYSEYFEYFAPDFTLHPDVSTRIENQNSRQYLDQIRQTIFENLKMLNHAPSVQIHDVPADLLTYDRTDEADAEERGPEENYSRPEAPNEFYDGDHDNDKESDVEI
PolyA inh: yeast polyadenylation inhibition | S. cerevisiae SKY197-pL101 polyadenylation reporter, beta-gal luminescence; efflux-impaired pdr1/pdr3 knockout yeast; score 100 = 6 SD above DMSO | activity score, % at 12 µM | 300,000 tested, 0.02% active | AID 1875;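 active = lowest replicate activity score at least 50, where 100 means six control SD above control mean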;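 note: yeast exposed to compound for 9 h at 30 °C; higher score means more reporter readthrough which indicates perturbed polyadenylation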
T cruzi inh: T. cruzi replication inhibition | T. cruzi beta-gal in NIH3T3, luminescence, 90 h | inhibition, % (test concentration not listed) | 300,000 tested, 1.4% active;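 active = mean inhibition across valid replicates above about 55%, limit read from the data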;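 note: signal also drops with host cell toxicity which is not excluded here; 0% = plate median of DMSO wells and 100% = zero luminescence signal; higher percent means less beta-gal luminescence so fewer parasites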
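System – NIH/3T3 host cells with β-galactosidase reporter T. cruzi · Doses – single 50 nL compound addition per well in DMSO · Reagent – 5000 T. cruzi trypomastigotes/well · Medium – Low-serum DMEM with 2% FBS · Timing – ≥90 h infection period, 3 h prior cell attachment · Evaluation – parasite load inhibition, % · Technique – GalScreen luminescence, 60 min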
Efflux pump mplx: inhibitors of Candida antifungal efflux pumps expressed in yeast. S. cerevisiae Candida pump triplex, Nile Red efflux. inhibition, % at 10 µM. 330,000 tested, 0.44% active;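 active = plate passing quality check with inhibition over a set limit, or well fluorescence over plate mean plus 4 SD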;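 note: Nile Red retained in pooled yeast measured as flow cytometry median fluorescence; 0% = buffer negative control and 100% = Enniatin B positive control; higher means more Nile Red kept so more efflux inhibition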
The depositor's hits bear a star; ? = inconclusive; / = no result shown. Shown are actives, neighbours in structure and some others; about 2.2% of the full set was active somewhere.

SMILES	AI-2 QS modul	HDAC3 inh	PolyA inh	T cruzi inh	Efflux pump mplx
COCCNC(=O)CN1C(=O)NC(c2ccccc2)(c2ccccc2)C1=O	-7.4	-3.5	4.5	-17.1	0.1
COc1ccc(C(=O)CCc2ccccc2)c(O)c1	-70.3	?	-4.6	0.8	0.1
Cc1ccc(N(C(=O)c2snc(C(N)=O)c2N)C(C(=O)NCCC(C)C)c2ccco2)cc1 (stereo not drawn)	2.7	11.6	3.2	55.9*	0.3
CC(C)CCNC(=O)CCCc1ccccc1	14.0	9.0	-4.5	4.8	-0.1
Nc1nn(S(=O)(=O)c2ccccc2)cc1-c1cccc([N+](=O)[O-])c1	42.7	2.1	-3.7	57.2*	-0.2
CCN1CCN(C(=S)Nc2cc(S(=O)(=O)N(CC)CC)ccc2C)CC1	10.1	-7.8	-0.5	10.9	0.1
Cc1ccc(C)c(N2CCN(CCCNC(=O)CCC(=O)N3CCOc4ccc(Cl)cc43)CC2)c1	16.7	-2.9	-12.8	5.1	-0.2
CCn1c(=O)c(C(=O)CN(C)Cc2cccc(OC)c2OC)c(N)n(Cc2ccccc2)c1=O	7.8	2.1	7.2	19.5	0.1
Oc1c(CN2CCN(c3ccccn3)CC2)cc(Cl)c2cccnc12	?	1.8	-51.4	74.6*	0.3
O=C(Oc1c(CN2CCOCC2)cc(Cl)c2cccnc12)c1ccc(F)cc1	29.5	9.4	-37.1	56.2*	0.0
CCC1CSC(Nc2ccc(C(=O)/C=C/c3cccc(C)c3)cc2)=N1 (stereo not drawn)	20.7	3.2	-24.9	60.0*	0.7
O=C(Cn1cnc([N+](=O)[O-])n1)N/N=C/c1ccc2ccccc2c1	20.5	5.0	-13.9	61.5*	0.0
CCC1=Nc2cc(C(=O)NCCCOC)ccc2Sc2ccccc21	167.3	11.1	-13.0	56.1*	-0.2
O=[N+]([O-])c1ccc(-n2cnc3ccccc32)c([N+](=O)[O-])c1	18.8	-2.0	-14.5	71.0*	0.0
CCCCOC(=O)c1nc[nH]c1C(=O)OCCCC	10.1	4.3	1.4	-4.7	0.0
C#CCOCCOCCOCCNc1nc(N2CCN(C(=O)CCCCCCCCCCNC(=O)[C@H](CCCCN)n3cc(C)nn3)CC2)nc(N2CCN(C(=O)CCCCCCCCCCNC(=O)[C@@H]([C@H](C)CC)n3cc(CCCCCN)nn3)CC2)n1	/	30.6*	/	/	0.3
Cc1cc(NC(=O)CN2C(=O)CCSc3ccccc32)no1	-6.0	0.5	2.8	-1.4	-0.1
CCOC(=O)C(O)(NC(=O)c1cccnc1)C(F)(F)F (stereo not drawn)	35.4	41.8*	/	/	-0.1
Cc1nn(-c2ccc(N3CCOCC3)nn2)c(C)c1CCC(=O)NCc1ccccc1F	19.8	-3.5	15.3	-0.7	0.0
COc1c(C(CC(C)C)OC(C)=O)ccc2c1C(=O)OCc1cc(C)cc(O)c1O2 (stereo not drawn)	28.8	33.9*	8.3	5.7	0.2
C=CCOc1ccc(/C=N\NC(N)=S)cc1	?	3.3	-21.5	64.4*	1.0
CCN1C(=O)[C@H]2[C@@H](c3ccc(-c4cccc(Cl)c4)c(OC)c3)N3CCCC[C@@]3(C(=O)OC)[C@H]2C1=O	/	-0.8	/	/	-0.1
COc1ccc(/C=N/Nc2ncnc3sc4c(c23)CCCC4)cc1OC	25.9	/	-17.8	9.4	-1.0
CCN(c1ccccc1)S(=O)(=O)c1ccc(Cl)c(NC(=O)CN(C)C2CCN(C)CC2)c1	-1.8	6.4	9.0	56.4*	-0.1
Cn1c(=O)c2c(nc3n2CC(COc2ccccc2)O3)n(C)c1=O (stereo not drawn)	42.7	-1.2	5.5	-0.6	0.4
SMILES	AI-2 QS modul	HDAC3 inh	PolyA inh	T cruzi inh	Efflux pump mplx
C=CCn1c(SCc2ccc(C(=O)O)cc2)nc2sc(C)c(C)c2c1=O	26.6	-7.6	-10.2	-1.8	-0.1
O=C(CCCCCn1c(=S)[nH]c2ccc(N3CCOCC3)cc2c1=O)NC1CCN(Cc2ccccc2)CC1	5.6	-3.5	2.7	64.5*	-0.4
CCOC(=O)c1ccc(NC(=O)Cn2ncc(Cl)c(Cl)c2=O)cc1	-95.6*	/	-1.6	56.2*	0.1
COc1cc(C(=O)NN2C(=O)NC3(CCC(C)CC3)C2=O)ccc1OC(F)F (stereo not drawn)	/	-5.4	/	/	-0.2
CN(C(=O)COC(=O)c1cccc(S(=O)(=O)N(C)c2ccccc2)c1)C1CCCCC1	/	1.8	/	/	0.0
CCCCC(=O)N1C/C=C\C(c2ccc(OC)cc2)N(Cc2ccc(F)cc2)C(=O)[C@H]1Cc1ccccc1 (stereo partly drawn)	16.6	-6.6	0.8	63.5*	-0.1
CC[C@]1(c2ccccc2)C(=O)N(C(=O)OC)N1C(=O)OC	10.2	44.4*	2.3	1.1	0.0
Cc1cc(-c2nnc3n2N=C(c2ccc(-c4ccccc4)cc2)CS3)n[nH]1	34.5	14.0	12.6	45.9	0.3
